Measured values from different studies.
Compare with care: the assays were run in different laboratories.

| SMILES | target or system | assay | system | setting | endpoint | value |
| --- | --- | --- | --- | --- | --- | --- |
| CN1CCN(S(=O)(=O)c2cc([N+](=O)[O-])ccc2N(CCOS(C)(=O)=O)CCOS(C)(=O)=O)CC1 | – | – | female SCID mouse, plasma | intraperitoneal, 25 mg/kg | MRT(0-inf) | 25.2 min |
| NCCNC(=O)O[C@H]1CCC[C@@]2(C1)OOC1(O2)C2CC3CC(C2)CC1C3 (stereo partly drawn) | – | – | male CD-1 mouse, plasma | intravenous, 3 mg/kg | MRT(0-inf) | 35.2 min |
| Cn1cc2c3c1C(=O)C(N)=CC3=[N+](C)CC2 | HepG2 | cell growth or viability, MTT | – | 72 h | CC50 | 1000 nM |
| CNC(C)Cc1ccc2c(c1)OCO2 (stereo not drawn) | – | metabolic stability | human, liver microsomes | 0.5 µM | half-life | > 150 min |
| COc1ccc([C@@]23Oc4cc(OC)cc(OC)c4[C@@]24NC(C)=N[C@@]4(O)[C@H](C(=O)N(C)OC)[C@H]3c2ccccc2)cc1 | – | metabolic stability | human, liver microsomes | – | half-life | 120 min |
| CNC(C)Cc1ccc2n[se]nc2c1 (stereo not drawn) | – | metabolic stability | human, liver microsomes | 0.5 µM | half-life | > 150 min |
| COCC1=N[C@@]2(O)[C@H](C(=O)N(C)OC)[C@@H](c3ccccc3)[C@]3(c4ccc(OC)cc4)Oc4cc(OC)cc(OC)c4[C@]23N1 | – | metabolic stability | human, liver microsomes | 1 µM, pH 7.4 | half-life | 24.8 min |
| CC(C)(N)CNC(=O)O[C@H]1CCC[C@@]2(C1)OOC1(O2)C2CC3CC(C2)CC1C3 (stereo partly drawn) | – | – | male CD-1 mouse, plasma | intravenous, 3 mg/kg | MRT(0-inf) | 32.5 min |
| Cn1cc2c3c1C(=O)C(N)=CC3=NCC2 | HepG2 | cell growth or viability, MTT | – | 72 h | CC50 | 2000 nM |
